Our source for the inhibition in vivo, Activity and growth values is ChEMBL document CHEMBL2417474, “Synthesis, antiproliferative and anti-inflammatory activities of some novel 6-aryl-2-(p-(methanesulfonyl)phenyl)-4,5-dihydropyridazi-3(2H)-ones” (Eur J Med Chem, 2013).

Data set [1] deals with Rattus norvegicus. Nature of the data set: Antiinflammatory activity in Wistar rat assessed as inhibition of carrageenan-induced paw edema at 0.05 mmol/kg, po administered 30 mins prior challenge measured after 3 hrs. It is filed as functional. The method in brief: (§1)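 Wistar rats of either sex, 150–175 g, fasted 16 h, 6 per group. Dosed orally at 0.05 mmol/kg, suspended in 1% CMC in water (10 ml/kg). 30 min later, 0.1 ml of 1% carrageenan in saline injected subplantar into the left hind paw. Paw volume read by plethysmometer at 0, 3 and 5 h. % inhibition = (1 − Vt/Vc) × 100 against the vehicle group.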
Background: The carrageenan paw model is a standard test of acute inflammation.

In data set [2] the test system is Rattus norvegicus. As to the kind of experiment: Ulcerogenic activity in Wistar albino rat at 0.15 mmol/kg, po measured after 6 hrs. Particulars: in vivo. It is filed as toxicity, organism-based. An outline of the steps:
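Acute gastric ulcer test in Wistar rats (160–220 g) fasted 24 h, randomized into groups of six. Compound (0.15 mmol/kg) suspended in 1% w/v CMC in distilled water (10 ml/kg vehicle) was given orally, with vehicle and etoricoxib groups alongside. Animals were sacrificed under deep ether anesthesia 6 h after dosing.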

In data set [3] the test system is Rattus norvegicus. As to the kind of experiment: Antiinflammatory activity in Wistar rat assessed as inhibition of carrageenan-induced paw edema at 0.05 mmol/kg, po administered 30 mins prior challenge measured after 5 hrs. It is filed as functional. An outline of the steps:
as §1

The next data set deals with UO-31. As to the kind of experiment: Growth inhibition of human UO31 cells assessed as cell growth at 10 uM after 48 hrs by sulforhodamine B assay. It is filed as functional. To be noted: UO-31, 48 h, read-out: Activity. The method in brief:
(§2)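 Single-dose NCI screen. Tumor lines were cultured in medium with 5% fetal calf serum and 2 mM L-glutamine, preincubated 24 h, then given compound in DMSO. After 48 h continuous exposure, cell growth was estimated by sulforhodamine B protein assay.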
On the technique in general: The SRB assay estimates cell density from bound dye.

In another data set the test system is MDA-MB-468. As to the kind of experiment: Growth inhibition of human MDA-MB-468 cells assessed as cell growth at 10 uM after 48 hrs by sulforhodamine B assay. It is filed as functional. To be noted: MDA-MB-468, 48 h, read-out: Activity.
For another data set, the system named is K562. Nature of the data set: Growth inhibition of human K562 cells assessed as cell growth at 10 uM after 48 hrs by sulforhodamine B assay. It is filed as functional. Particulars: K562, 48 h, read-out: Activity.
A further data set has as its system T47D. As to the kind of experiment: Growth inhibition of human T47D cells assessed as cell growth at 10 uM after 48 hrs by sulforhodamine B assay. It is filed as functional. To be noted: read-out: Activity. An outline of the steps: as §2
The test system of the next data set is SK-MEL-5. Nature of the data set: Growth inhibition of human SK-MEL-5 cells assessed as cell growth at 10 uM after 48 hrs by sulforhodamine B assay. Particulars: SK-MEL-5, 48 h, read-out: Activity. It is filed as functional.
Data set [4] can be described thus: Growth inhibition of human EKVX cells assessed as cell growth at 10 uM after 48 hrs by sulforhodamine B assay. It is filed as functional. Particulars: read-out: Activity.
In a further data set the test system is CAKI-1. Nature of the data set: Growth inhibition of human CAKI-1 cells assessed as cell growth at 10 uM after 48 hrs by sulforhodamine B assay. Particulars: CAKI-1, 48 h, read-out: Activity. It is filed as functional.
The next data set concerns SF-295. As to the kind of experiment: Growth inhibition of human SF295 cells assessed as cell growth at 10 uM after 48 hrs by sulforhodamine B assay. It is filed as functional. To be noted: SF-295, 48 h, read-out: Activity.
The test system of a further data set is OVCAR-3. Nature of the data set: Growth inhibition of human OVCAR3 cells assessed as cell growth at 10 uM after 48 hrs by sulforhodamine B assay. It is filed as functional. Particulars: OVCAR-3, 48 h, read-out: Activity.
A short description of data set [5]: Growth inhibition of human Hs 578T cells assessed as cell growth at 10 uM after 48 hrs by sulforhodamine B assay. To be noted: read-out: Activity. It is filed as functional.
In another data set the test system is MOLT-4. Nature of the data set: Growth inhibition of human MOLT4 cells assessed as cell growth at 10 uM after 48 hrs by sulforhodamine B assay. It is filed as functional. Particulars: MOLT-4, 48 h, read-out: Activity.
Data set [6] is described as follows: Growth inhibition of human NCI-ADR-RES cells assessed as cell growth at 10 uM after 48 hrs by sulforhodamine B assay. It is filed as functional. To be noted: read-out: Activity.
A further data set relates to NCI-H522. As to the kind of experiment: Growth inhibition of human NCI-H522 cells assessed as cell growth at 10 uM after 48 hrs by sulforhodamine B assay. It is filed as functional. Particulars: NCI-H522, 48 h, read-out: Activity.
A further data set deals with NCI-H23. Nature of the data set: Growth inhibition of human NCI-H23 cells assessed as cell growth at 10 uM after 48 hrs by sulforhodamine B assay. It is filed as functional. To be noted: NCI-H23, 48 h, read-out: Activity.
A further data set relates to RPMI-8226. As to the kind of experiment: Growth inhibition of human RPMI8226 cells assessed as cell growth at 10 uM after 48 hrs by sulforhodamine B assay. To be noted: RPMI-8226, 48 h, read-out: Activity. It is filed as functional.
Another data set has as its system SR. Nature of the data set: Growth inhibition of human SR cells assessed as cell growth at 10 uM after 48 hrs by sulforhodamine B assay. It is filed as functional. Particulars: read-out: Activity. The method in brief: as §2
The subject of a further data set is MDA-MB-435. Nature of the data set: Growth inhibition of human MDA-MB-435 cells assessed as cell growth at 10 uM after 48 hrs by sulforhodamine B assay. It is filed as functional. To be noted: MDA-MB-435, 48 h, read-out: Activity.
In the next data set the test system is HL-60(TB). Nature of the data set: Growth inhibition of human HL-60(TB) cells assessed as cell growth at 10 uM after 48 hrs by sulforhodamine B assay. Particulars: HL-60, 48 h, read-out: Activity. It is filed as functional.

By inhibition in vivo is commonly meant the change of the read-out against control, counted positive when it falls. Turning to `Cc1ccc(O)c(C2=NN(c3ccc(S(C)(=O)=O)cc3)C(=O)CC2)c1`, the inhibition in vivo at 50 µmol/kg with Rattus norvegicus [1] is 66.6%; in the data set on Rattus norvegicus [3], 86.8%. In the data set on Rattus norvegicus [2], the Activity result was “Non-toxic”. The growth at 10 µM with UO-31 was determined as 70%.

For `CS(=O)(=O)c1ccc(N2N=C(c3ccc(Oc4ccccc4)cc3)CCC2=O)cc1`, the inhibition in vivo at 50 µmol/kg with Rattus norvegicus [1] is 50%; in the data set on Rattus norvegicus [3], 65.7%. Besides, the growth at 10 µM in the data set on MDA-MB-468 was determined as 41.6%; in the data set on UO-31, 48.8%; in the data set with K562, 39.7%; in the data set on T47D, 44.4%; with SK-MEL-5, 35.1%; in data set [4], 20.1%. Besides, the results for the growth at 10 µM in the data set on CAKI-1 and with SF-295 were 49.8% and 28.8%, respectively.

On to `CS(=O)(=O)c1ccc(N2N=C(c3ccccc3)CCC2=O)cc1`, for which the values for the inhibition in vivo at 50 µmol/kg in the data set with Rattus norvegicus [1] and in the data set with Rattus norvegicus [3] were 26.6% and 47.3%, respectively.

With `CS(=O)(=O)c1ccc(N2N=C(c3ccc(Br)cc3)CCC2=O)cc1`, the inhibition in vivo at 50 µmol/kg with Rattus norvegicus [1] stood at 10%; in the data set with Rattus norvegicus [3], 31.5%.

In the case of `CS(=O)(=O)c1ccc(N2N=C(c3ccc(-c4ccccc4)cc3)CCC2=O)cc1`, the inhibition in vivo at 50 µmol/kg came to 6.6% in the data set with Rattus norvegicus [1] and 21% with Rattus norvegicus [3]. Also, the results for the growth at 10 µM (in the data set on OVCAR-3; in data set [4]; in data set [5]) were 42.1%, 29.6% and 64.6%, respectively.

Take `CS(=O)(=O)c1ccc(N2N=C(c3ccc(F)cc3)CCC2=O)cc1`: the inhibition in vivo at 50 µmol/kg in the data set on Rattus norvegicus [1] amounted to 60%; with Rattus norvegicus [3] it was 73.6%. Also, the growth at 10 µM with K562 was 41.8%; in the data set with MOLT-4, 44.7%.

As to `Cc1cc(C2=NN(c3ccc(S(C)(=O)=O)cc3)C(=O)CC2)ccc1O`, the inhibition in vivo at 50 µmol/kg with Rattus norvegicus [1] is 26.6%; with Rattus norvegicus [3], 60.5%.

On to `CS(=O)(=O)c1ccc(N2N=C(c3ccc(Cl)cc3)CCC2=O)cc1`, for which the figures for the inhibition in vivo at 50 µmol/kg with Rattus norvegicus [1] and in the data set on Rattus norvegicus [3] were 26.6% and 36.8%, respectively. Moreover, the growth at 10 µM was found to be 58.3% in data set [6], 25.4% in the data set on NCI-H522 and 65.3% in the data set on NCI-H23.

For the compound `Cc1ccc(-c2ncc(Cl)cc2-c2ccc(S(C)(=O)=O)cc2)cn1` [ETORICOXIB], the inhibition in vivo at 50 µmol/kg is 83.3% with Rattus norvegicus [1] and 86.8% in the data set with Rattus norvegicus [3].

For `COc1ccc(C2=NN(c3ccc(S(C)(=O)=O)cc3)C(=O)CC2)cc1OC`, the inhibition in vivo at 50 µmol/kg in the data set with Rattus norvegicus [1] was determined as 66.6%; in the data set with Rattus norvegicus [3], 82.4%. In addition, the Activity result in the data set on Rattus norvegicus [2] is “Non-toxic”.

Take `CC(C)(C)c1ccc(C2=NN(c3ccc(S(C)(=O)=O)cc3)C(=O)CC2)cc1`: the inhibition in vivo at 50 µmol/kg in the data set on Rattus norvegicus [1] stood at 50%; in the data set on Rattus norvegicus [3] it was 68.4%. Also, the growth at 10 µM with RPMI-8226 turned out to be 69.6%; in data set [5], 70.7%.

In the case of `CS(=O)(=O)c1ccc(N2N=C(c3ccc(Cl)c(Cl)c3)CCC2=O)cc1`, the results for the inhibition in vivo at 50 µmol/kg in the data set on Rattus norvegicus [1] and in the data set with Rattus norvegicus [3] were 26.6% and 34.2%, respectively.

As to `COc1ccc(C2=NN(c3ccc(S(C)(=O)=O)cc3)C(=O)CC2)cc1`, the inhibition in vivo at 50 µmol/kg with Rattus norvegicus [1] stood at 46.7%; in the data set with Rattus norvegicus [3] it was 68.4%. Moreover, the growth at 10 µM was found to be 64% in the data set with SR, 62.1% in the data set with UO-31 and 7.92% in the data set with MDA-MB-435.

Take `CS(=O)(=O)c1ccc(N2N=C(c3ccc(O)c(Cl)c3)CCC2=O)cc1`: the inhibition in vivo at 50 µmol/kg in the data set with Rattus norvegicus [1] is 43.3%; in the data set on Rattus norvegicus [3] it was 55.2%. The growth at 10 µM with HL-60(TB) amounted to 66.7%.
